Experimental findings from ChEMBL document CHEMBL3593217, “Synthesis and bioactivity of a Goralatide analog with antileukemic activity” (Bioorg Med Chem, 2015) are described below.

As usually defined, the half-life is how long it takes for the measured level to halve. A high value points to slow loss.

The nature of series [1]: Chemical stability of the compound in DMSO after 7 days. It is filed as physicochemical. The following applies: 168 h. Put shortly:
(§1)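 Peptide kept in organic solvent (DMSO, CDCl₃ or MeOH) and watched for decomposition, read at 12 h and at 7 days.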

A short description of series [2]: Chemical stability of the compound in CDCl3 after 7 days. The following applies: 168 h. It is filed as physicochemical. Put shortly:
as §1

Series [3] relates to HL-60. In words: Cytotoxicity against human HL60 cells assessed as cell viability after 24 hrs by MTT assay. It is filed as functional, cell-based. The gist of the method: (§2)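 Cells exposed to peptide at a range of concentrations for 24 h, with DMSO as negative control. Tetrazolium (MTS-type) viability reagent added, then 1–2 h at 37 °C. Read-out is OD at 490 nm. Run in triplicate; significance by Student's t-test against untreated and DMSO-treated cells. Peptide stock was 25 mM in DMSO, stored at −20 °C.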

Series [4] concerns NALM-6. In words: Cytotoxicity against human NALM6 cells assessed as cell viability at 1 to 100 uM after 24 hrs by MTT assay. It is filed as functional, cell-based. Put shortly: as §2
(Tetrazolium assays rely on reduction of a dye to a coloured formazan, in cell work by metabolically active cells.)

In series [5] the test system is U-251. The experiment in a line: Cytotoxicity against human U251 cells assessed as reduction of clonogenicity at 10 uM after 1 to 2 weeks by crystal violet staining. It is filed as functional, cell-based. Put shortly:
(§3)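 Clonogenic survival: 1000 cells plated per well, then grown with or without peptide for 1–2 weeks before colonies were scored. Peptide stock was 25 mM in DMSO.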

Series [6] in a line: Chemical stability of the compound in MeOH after 7 days. It is filed as physicochemical. Particulars: 168 h. The gist of the method:
as §1

Series [7] relates to HEL. The experiment in a line: Cytotoxicity against human HEL cells assessed as cell viability at 1 to 100 uM after 24 hrs by MTT assay. It is filed as functional, cell-based. The gist of the method: as §2
Series [8] deals with HEK-293T. The experiment in a line: Cytotoxicity against human 293T cells assessed as reduction of clonogenicity at 10 uM after 1 to 2 weeks by crystal violet staining. It is filed as cell-based. Put shortly:
as §3

The subject of series [9] is HL-60. The experiment in a line: Cytotoxicity against human HL60 cells assessed as cell viability at 1 to 100 uM after 24 hrs by MTT assay. It counts as functional, cell-based. The gist of the method:
as §2

For series [10], the system named is HUVEC. In words: Cytotoxicity against human HUVEC cells assessed as cell viability after 24 hrs by MTT assay. It is filed as cell-based. The gist of the method:
as §2

Series [11] has as its system HL-60. In words: Cytotoxicity against human HL60 cells assessed as cell viability at 50 uM after 24 hrs by MTT assay. It counts as functional, cell-based. Put shortly: as §2
Series [12] can be described thus: Chemical stability of the compound in DMSO after 12 hrs. It counts as physicochemical. Put shortly:
as §1

Series [13] can be described thus: Chemical stability of the compound in MeOH after 12 hrs. It counts as physicochemical. The gist of the method: as §1
Series [14] in a line: Chemical stability of the compound in CDCl3 after 12 hrs. It counts as physicochemical. Put shortly: as §1
The subject of series [15] is NALM-6. The experiment in a line: Cytotoxicity against human NALM6 cells assessed as cell viability at 50 uM after 24 hrs by MTT assay. It is filed as functional, cell-based. Put shortly: as §2
Series [16] relates to HEL. In words: Cytotoxicity against human HEL cells assessed as cell viability at 50 uM after 24 hrs by MTT assay. It is filed as functional, cell-based. The gist of the method:
as §2

A short description of series [17]: Half life in human plasma. It counts as ADME, cell-free.

Activity calls are given as the source filed them. The rule behind the calls is not given here. Peptide text beside a SMILES is read from it. * marks the point of attachment. Cbz = O=C(OCc1ccccc1)*; OBn = c1ccc(CO*)cc1; OtBu = CC(C)(C)O*; tBu = CC(C)(C)*

Turning to `CC(=O)N[C@@H](COC(C)(C)C)C(=O)N[C@@H](CC(=O)OC(C)(C)C)C(=O)N[C@@H](CCCCNC(=O)OCc1ccccc1)C(=O)N1CCC[C@H]1C(=O)OCc1ccccc1` (Ac-S(tBu)D(OtBu)K(Cbz)P-OBn), the Stability result in [1], in [2] and in series [6] was “Stable” throughout. Further, the Activity entry in series [3] is “Dose-dependent effect”; in [8] it was “Toxic”; in series [10], “Dose-dependent effect”. Besides, the outcome in series [4], in [5], in [7] and in [9] was Active.

On to `CC(=O)N[C@@H](CO)C(=O)N[C@@H](CC(=O)O)C(=O)N[C@@H](CCCCN)C(=O)N1CCC[C@H]1C(=O)O` [GORALATIDE] (Ac-SDKP-OH), for which the inhibition entry in [11], in [15] and in [16] was “inactive” throughout. Further, the Stability result in [12], in series [13] and in [14] was “Unstable” each time. In [17], this compound came in with a half-life of 4.5 min.
